Assay results taken from PMC9076119 (RSC Advances, 2019).
Where two headings read alike, the source gives them in different places.

Tests used:
P. falciparum strain 3D7 = test: P. falciparum growth inhibition assay; type: cell-based, Plasmodium falciparum
Procedure, shortened: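 3D7 parasites kept in human erythrocytes (4% hematocrit) in RPMI with 0.5% albumax and synchronized by repeated sorbitol treatment. Assay wells used complete medium, 2% hematocrit and parasitemia ≤1%. Test compound (0–100 μM final) was added to 8–10 h rings, with a DMSO solvent control. Growth ran 52 h, then SYBR green DNA fluorescence was read. Triplicate wells; experiment repeated twice.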

3D7 Plasmodium parasites = test: Effect on parasite morphology and development; type: cell-based, Plasmodium falciparum; conditions: at their IC50 value concentration, ring stage (8–10 h) 3D7 parasites treated
Procedure, shortened: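 Sorbitol-synchronised P. falciparum 3D7 cultured in human erythrocytes (4% hematocrit) in RPMI with 0.5% albumax. Ring-stage (8–10 h) parasites treated with test compound, E-64 or solvent alone as control. Light microscopy of parasitized RBCs at several time points after treatment, following progression from ring to trophozoite to schizont to merozoites and reinvasion of fresh RBCs as new rings.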

[1] = Plasmodium falciparum, 3D7, read-out: Inhibition of P. falciparum EC50, 3D7 culture, ring stage 8–10 h, 52 h growth, SYBR green

SMILES	EC50 (P. falciparum strain 3D7; [1])	New ring formation (3D7 Plasmodium parasites)	EC50 (P. falciparum strain 3D7; read-out: Inhibition of P. falciparum EC50, 3D7 culture, ring stage 8–10 h, 52 h growth, SYBR green)
O=[N+]([O-])c1ccc(-n2cc(COc3ccnc4cc(Cl)ccc34)nn2)cc1 [Compound T7, 7-Chloro-4-{[1-(4-nitrophenyl)-1H-1,2,3-triazol-4-yl]methoxy} quinoline]	49.9 µM	few new rings	–
Fc1ccccc1-n1cc(COc2ccnc3cc(Cl)ccc23)nn1 [Compound T5, 7-Chloro-4-{[1-(2-fluorophenyl)-1H-1,2,3-triazol-4-yl]methoxy} quinoline]	49.5 µM	–	66.6 µM
Fc1ccc(-n2cc(COc3ccnc4cc(Cl)ccc34)nn2)cc1F [Compound T4, 7-Chloro-4-{[1-(3,4-difluorophenyl)-1H-1,2,3-triazol-4-yl]methoxy} quinoline]	21.9 µM	few new rings	–
Cc1ccccc1-n1cc(COc2ccnc3cc(Cl)ccc23)nn1 [Compound T9, 7-Chloro-4-{[1-(2-methylphenyl)-1H-1,2,3-triazol-4-yl]methoxy} quinoline]	147 µM	–	–
Fc1ccc(-n2cc(COc3ccnc4cc(Cl)ccc34)nn2)cc1 [Compound T6, 7-Chloro-4-{[1-(4-fluorophenyl)-1H-1,2,3-triazol-4-yl]methoxy} quinoline]	~57.9 µM	–	–
FC(F)(F)c1cccc(-n2cc(COc3ccnc4cc(Cl)ccc34)nn2)c1 [Compound T1, 7-Chloro-4-({1-[3-(trifluoromethyl)phenyl]-1H-1,2,3-triazol-4yl}methoxy) quinoline]	49.5 µM	–	–
Clc1ccc2c(OCc3cn(-c4ccccc4)nn3)ccnc2c1 [Compound T10, 7-Chloro-4-[(1-phenyl-1H-1,2,3-triazol-4-yl)methoxy] quinoline]	~57.6 µM	–	–
COc1ccc(-n2cc(COc3ccnc4cc(Cl)ccc34)nn2)cc1 [Compound T8, 7-Chloro-4-{[1-(4-methoxyphenyl)-1H-1,2,3-triazol-4-yl]methoxy} quinoline]	51.7 µM	–	–
